In ChEMBL document CHEMBL1158834, “Cytotoxic clerodane diterpenoids from Casearia membranacea” (2005):
Converted amounts (≈) assume the structure as drawn.

Assays:
Format in all cases: functional
[1] = Cytotoxicity against human medulloblastoma cells after 3 days by methylene blue staining; conditions: Medulloblastoma cell, 72 h, read-out: ED50 (the source's name)
How it was run: (§1)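 Cells grown in RPMI-1640 at 37 °C, 5% CO2, seeded at 2880 cells/well for 3 h, then given sample (prepared at 1, 10, 40 and 100 µg/mL) for 3 days at 37 °C. Fixed in 10% formaldehyde/0.9% saline, stained with 1% methylene blue in 0.01 M borate, eluted with EtOH/0.1 M HCl, A650 read. ED50 is the concentration halving absorbance versus untreated cells.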

KB = assay: Cytotoxicity against human KB cells after 3 days by methylene blue staining; conditions: 72 h, read-out: ED50 (the source's name); how it was run: as §1
DLD-1 = assay: Cytotoxicity against human DLD1 cells after 3 days by methylene blue staining; conditions: DLD-1, 72 h, read-out: ED50 (the source's name); how it was run: as §1

Structure (SMILES)	EC50 [1] [µg/mL]	EC50 (KB) [µg/mL]	EC50 (DLD-1) [µg/mL]
C=CC(=C)CC[C@]1(C)[C@H]2C[C@H](OC(=O)C(C)CC)C=C3[C@H](OC(C)=O)O[C@H](OC(C)=O)[C@@]32[C@H](O)C[C@@H]1C (relative stereo)	1.93 (≈ 3.72 µM)	3.6 (≈ 6.94 µM)	1.18 (≈ 2.28 µM)
C=CC(=C)CC[C@]1(C)[C@H]2C[C@H](OC(=O)C(C)CC)C=C3[C@H](OC(=O)CCC)O[C@H](OC(C)=O)[C@@]32[C@H](O)[C@H](OC(C)=O)[C@@H]1C (stereo partly drawn) [CASEAMEMBRIN D]	2.42 (≈ 4 µM)	5.57 (≈ 9.21 µM)	1.81 (≈ 2.99 µM)
C=CC(=C)CC[C@]1(C)[C@H]2C[C@H](OC(=O)C(C)CC)C=C3[C@H](OC(C)=O)O[C@H](OC(C)=O)[C@@]32[C@H](OC(=O)CCC)C[C@@H]1C (stereo partly drawn) [CASEAMEMBRIN M]	14.4 (≈ 24.5 µM)	18.4 (≈ 31.3 µM)	14.2 (≈ 24.1 µM)
C=CC(=C)CC[C@]1(C)[C@H]2C[C@H](OC(=O)CCC)C=C3[C@H](OC(C)=O)O[C@H](OC(C)=O)[C@@]32[C@H](O)[C@H](OC(C)=O)[C@@H]1C [CASEAMEMBRIN N]	3.27 (≈ 5.81 µM)	8.94 (≈ 15.9 µM)	4.37 (≈ 7.77 µM)
C=CC(=C)CC[C@]1(C)[C@H]2C[C@H](OC(=O)CC(C)C)C=C3[C@H](OC(C)=O)O[C@H](OC(C)=O)[C@@]32[C@H](O)[C@H](OC(C)=O)[C@@H]1C [CASEAMEMBRIN O]	1.94 (≈ 3.36 µM)	6.94 (≈ 12 µM)	2.54 (≈ 4.4 µM)
CO[C@@]12[C@H](COC(N)=O)C3=C(C(=O)C(C)=C(N)C3=O)N1C[C@@H]1N[C@@H]12 [MITOMYCIN]	0.1 (≈ 0.299 µM)	0.13 (≈ 0.389 µM)	0.1 (≈ 0.299 µM)
